# Measurements from ChEMBL document CHEMBL4715757, “Studies on the inhibition of sphingosine-1-phosphate lyase by stabilized reaction intermediates and stereodefined azido phosphates” (Eur J Med Chem, 2016).
# Assays:
# [1] = target: T1, Sphingosine-1-phosphate lyase 1 (Mus musculus, UniProt Q8R0X7); assay: Inhibition of mouse liver microsomal S1PL using S1P as substrate incubated for 20 mins by ESI-LC/MS analysis; type: microsomes, Microsome
# T1 sequence (Q8R0X7 whole entry): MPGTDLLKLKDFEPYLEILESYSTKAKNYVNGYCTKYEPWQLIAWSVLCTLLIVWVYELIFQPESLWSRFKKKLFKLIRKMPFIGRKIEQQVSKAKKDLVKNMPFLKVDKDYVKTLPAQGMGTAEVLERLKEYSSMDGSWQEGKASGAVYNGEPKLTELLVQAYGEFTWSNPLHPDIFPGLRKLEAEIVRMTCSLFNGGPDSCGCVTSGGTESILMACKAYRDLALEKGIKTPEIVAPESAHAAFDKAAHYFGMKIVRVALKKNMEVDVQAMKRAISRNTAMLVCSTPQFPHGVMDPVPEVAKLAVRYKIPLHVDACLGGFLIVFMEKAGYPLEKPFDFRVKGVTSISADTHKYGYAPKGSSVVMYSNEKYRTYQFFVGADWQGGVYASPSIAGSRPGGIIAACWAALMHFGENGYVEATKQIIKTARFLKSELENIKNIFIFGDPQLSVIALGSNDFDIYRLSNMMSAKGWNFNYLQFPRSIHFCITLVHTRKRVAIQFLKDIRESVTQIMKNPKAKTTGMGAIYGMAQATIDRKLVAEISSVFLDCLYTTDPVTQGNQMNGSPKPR
# [2] = target: T2, Sphingosine-1-phosphate lyase 1 (Homo sapiens, UniProt O95470); assay: Inhibition of recombinant human S1PL using RBM13 as fluorogenic substrate incubated for 1 hr
# T2 sequence (O95470 whole entry): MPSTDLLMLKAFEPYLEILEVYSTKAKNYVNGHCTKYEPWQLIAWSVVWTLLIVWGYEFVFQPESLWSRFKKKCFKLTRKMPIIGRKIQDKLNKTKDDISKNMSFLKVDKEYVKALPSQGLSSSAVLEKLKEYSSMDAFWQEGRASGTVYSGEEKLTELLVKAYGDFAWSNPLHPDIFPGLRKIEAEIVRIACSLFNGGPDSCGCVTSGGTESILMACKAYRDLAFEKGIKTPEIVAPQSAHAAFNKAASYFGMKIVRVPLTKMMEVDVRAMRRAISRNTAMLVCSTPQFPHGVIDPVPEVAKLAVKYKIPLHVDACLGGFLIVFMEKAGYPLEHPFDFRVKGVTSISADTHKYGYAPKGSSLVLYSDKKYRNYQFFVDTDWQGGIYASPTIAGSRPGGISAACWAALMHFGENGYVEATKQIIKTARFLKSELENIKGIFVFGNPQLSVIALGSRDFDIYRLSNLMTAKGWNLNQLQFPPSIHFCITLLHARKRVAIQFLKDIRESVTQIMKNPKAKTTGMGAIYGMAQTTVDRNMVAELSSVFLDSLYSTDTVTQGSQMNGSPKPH
# Summary of the method: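 Recombinant hS1PL at 3 µg/mL final in 100 mM HEPES pH 7.4 with 0.1 mM EDTA, 0.05% Triton X-100, 0.01% Pluronic F127 and 100 µM PLP. RBM13 at 125 µM final; 37 °C for 1 h. MeOH stop, then glycine-NaOH pH 10.6 for 20 min at 37 °C. Umbelliferone fluorescence at 355/460 nm, calibration curve. IC50 from % activity vs log[I].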
# [3] = Inhibition of recombinant full-length wild type Symbiobacterium thermophilum S1PL using RBM13 as fluorogenic substrate incubated for 1 hr
# Summary of the method: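 StS1PL, expressed and purified in-house, used at 25 µg/mL final. Buffer: 1 mM potassium phosphate pH 7.2 with 100 mM NaCl, 1 mM EDTA, 1 mM DTT and 10 µM PLP. RBM13 at 125 µM final; 37 °C for 1 h. Stopped with MeOH, then glycine-NaOH pH 10.6 for 20 min at 37 °C. Umbelliferone read at ex/em 355/460 nm against a calibration curve. IC50 fitted from % activity vs log[I].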
# [4] = target: T2, Sphingosine-1-phosphate lyase 1; assay: Competitive inhibition of human S1PL using varying levels of RBM13 as substrate by Lineweaver-Burk plot analysis
# [5] = target: T3, Sphingosine-1-phosphate lyase 1 (Homo sapiens) (UniProt O95470); assay: Inhibition of recombinant human S1PL at 250 uM using RBM13 as fluorogenic substrate incubated for 1 hr relative to control
# T3 sequence (whole entry): T2 sequence (O95470 whole entry)
# [6] = system: Symbiobacterium thermophilum; assay: Inhibition of recombinant full-length wild type Symbiobacterium thermophilum S1PL at 250 uM using RBM13 as fluorogenic substrate incubated for 1 hr relative to control
IC50 [1] [µM],IC50 [2] [µM],IC50 [3] [µM],Ki [4] [µM],inhibition [5] [%],inhibition [6] [%],Structure (SMILES)
52.4,–,–,–,–,–,CCCCCCCCc1ccc(CCC(N)(CO)CO)cc1 [FINGOLIMOD]
–,21.8,27.2,16.4,–,–,CCCCCCCCCCCCCCC[C@H](O)[C@H](COP(=O)(O)O)N=[N+]=[N-]
–,89,53.4,–,–,–,CCCCCCCCCCCCC/C=C/[C@@H](O)[C@H](COP(=O)(O)O)NCc1c(COP(=O)(O)O)cnc(C)c1O
–,10.1,12.9,9.1,–,–,CCCCCCCCCCCCC/C=C/[C@@H](O)[C@H](COP(=O)(O)O)N=[N+]=[N-]
–,25.7,25,19,–,–,CCCCCCCCCCCCCCC[C@@H](O)[C@H](COP(=O)(O)O)N=[N+]=[N-]
–,10.8,25.7,6.3,–,–,CCCCCCCCCCCCCCC[C@H](O)[C@@H](COP(=O)(O)O)N=[N+]=[N-]
–,81.1,47,–,–,–,CCCCCCCCCCCCCCC[C@@H](O)[C@H](COP(=O)(O)O)NCc1c(COP(=O)(O)O)cnc(C)c1O
–,22.9,11.7,17.5,–,–,CCCCCCCCCCCCC/C=C/[C@@H](O)[C@@H](COP(=O)(O)O)N=[N+]=[N-]
–,28.3,24.3,36.7,–,–,CCCCCCCCCCCCCCC[C@@H](O)[C@@H](COP(=O)(O)O)N=[N+]=[N-]
–,–,–,–,20,20,Cc1ncc(COP(=O)(O)O)c(CNCCOP(=O)(O)O)c1O
–,28.8,16,20.4,–,–,CCCCCCCCCCCCC/C=C/[C@H](O)[C@H](COP(=O)(O)O)N=[N+]=[N-]
–,5.2,13.8,5.6,–,–,CCCCCCCCCCCCC/C=C/[C@H](O)[C@@H](COP(=O)(O)O)N=[N+]=[N-]
